Results reported in PubChem BioAssay.
Records with an inconclusive call do not appear. Activity calls are given as the source filed them.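 The calls were made as follows, unless noted: active = RAM network inhibition above 8.4% in each of two replicates, 3 SD over the compound average; inconclusive = above 8.4% inhibition in only one replicate; inactive = 8.4% inhibition or less in each replicate.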

How the values were obtained:
[1] = OD615 S. cerevisiae growth inhibition, permissive medium, pilot counter-assay, permissive growth control for S. cerevisiae lifespan shortening project (AID 705;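 active = growth inhibition above 25% in both replicates, a cutoff set 3 SD above the mean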); conditions: OD615, 24 h, at 10 µM, active compounds read high
Method in brief: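 assay system = Saccharomyces cerevisiae strain carrying genetically modified DeaD replicative-lifespan system | medium = SC raffinose/galactose permissive medium | dosing = 10 µM single dose, 0.25% DMSO | schedule = 24 h compound exposure at 30 °C after 4 h pre-growth | measured by = OD at 615 nm | read-out basis = growth inhibition from lowered OD615 after 24 h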

[2] = Restrictive medium S. cerevisiae growth inhibition, OD615, pilot screen of yeast lifespan reduction project, restrictive growth control (AID 706;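 active = growth inhibition above a set limit, 3 SD over mean compound inhibition, in both replicates, cut at about 43% in these data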;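 also: modified DeaD lifespan yeast strain shifted to restrictive glucose medium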); conditions: OD615, 48 h, at 10 µM, active compounds read high
Method in brief: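 Buffer or medium: CSMM-D glucose medium. Material: genetically modified Saccharomyces cerevisiae, DeaD replicative lifespan assay strain. Times: 48 h compound exposure at 30 °C. Measured by: optical density at 615 nm.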

[3] = viability gain of MRP-1-high H69AR cells under doxorubicin, pilot screen, MRP-1 activator project, CellTiter-Glo, duplicate (AID 807;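 active = viability increase at or above a cutoff of the median across tested compounds plus 3 SD, cut at about 8.5% in these data, passing the limit was not always enough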;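 also: compound pretreatment 18-22 h then 72 h combined with doxorubicin; 0% = doxorubicin alone and 100% = vehicle without doxorubicin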); conditions: H69AR viability with doxorubicin, CellTiter-Glo luminescence; at 10 µM; active compounds read high
[4] = growth suppression of beta-catenin knockout HCT116, pilot screen, human colon tumor cells (AID 823;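 active = cell viability at or below a set limit in both duplicate runs, the limit being the all-compound median minus 4 SD, cut at about 23% in these data, passing the limit was not always enough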;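 also: 0% = wells killed by 20 µM Hyamine and 100% = untreated DMSO cell wells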); conditions: CellTiter-Glo, 60 h, at 10 µM, active compounds read low
[5] = growth suppression of PTEN-deleted HCT116, pilot screen, cell-based, HCT116 clonal line, CellTiter-Glo (AID 824;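 active = viability at or below 27.92% in each of two runs, the all-compound median minus 4 SD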;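 also: 0% = 20 µM Hyamine control and 100% = vehicle cell control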); conditions: 60 h, at 10 µM, active compounds read low
[6] = inhibitors of the yeast RAM network, pilot screen, dse1pr::URA3 reporter, 5-FOA selection (AID 869;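 active = inhibition over a set limit, the all-compound mean plus 3 SD, in both replicate runs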;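 also: 0% = DMSO wells with no growth and 100% = 10 µM 1-NA-PP1 with full growth; RAM network block rescues cells from 5-FOA so hits raise OD615 growth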); conditions: S. cerevisiae dse1pr::URA3 5-FOA growth, OD615, 2 d; at 10 µM; active compounds read high; strain carries analog-sensitive mutant Cbk1 kinase
[7] = RAM signaling pathway blockade in yeast – S. cerevisiae, Pdr1DBD-CYC8 efflux-inhibited sensitized strain, primary screen (AID 1298);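 also: 0% = DMSO untreated cells without growth and 100% = 10 µM 1-NA-PP1 full growth; higher means more yeast growth rescued from 5-FOA killing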; conditions: S. cerevisiae cbk1-as DSE1-URA3 strain, 5-FOA growth OD615, 2 d; at 50 µM; active compounds read high

SMILES	growth inhibition [1]	growth inhibition [2]	viability increase [3]	viability [4]	viability [5]	inhibition [6]	RAM network inhibition [7]
c1nc2nc3c(c(N4CCOCC4)n2n1)CCCC3	-6.33% (inactive)	11.4% (inactive)	-1.47% (inactive)	103% (inactive)	99.7% (inactive)	0.645% (inactive)	0.44% (inactive)
COc1ccc(C)c(S(=O)(=O)Nc2ccc(OCC(=O)O)cc2)c1	2.53% (inactive)	-4.93% (inactive)	-1.41% (inactive)	99% (inactive)	102% (inactive)	0.345% (inactive)	-1.4% (inactive)
CN(CC(=O)NCCC1=CCCCC1)S(=O)(=O)c1ccc2c(c1)c(=O)n(C)c(=O)n2C	-7.74% (inactive)	-27.4% (inactive)	-1.64% (inactive)	84.4% (inactive)	76.8% (inactive)	2.88% (inactive)	4.5% (inactive)
Cc1ccc(-c2ccc(CCC(=O)O)n2CC(=O)O)cc1	-3.08% (inactive)	-11.2% (inactive)	-1.34% (inactive)	98.7% (inactive)	107% (inactive)	1.36% (inactive)	1.3% (inactive)
CCOC(=O)C1CCN(C(c2cccs2)c2sc3nc(C)nn3c2O)CC1 (stereo not given)	-2.81% (inactive)	-7.96% (inactive)	-0.58% (inactive)	105% (inactive)	99.3% (inactive)	0.905% (inactive)	3.86% (inactive)
Cc1cc(C)n(CC(=O)n2c3ccccc3c3ccccc32)n1	5.86% (inactive)	-3.37% (inactive)	-3.82% (inactive)	78.2% (inactive)	91.7% (inactive)	0.155% (inactive)	-1.18% (inactive)
Cc1ccccc1NC(=O)NCCN1C(=O)C2C3C=CC(C3)C2C1=O (stereo not given)	-7.87% (inactive)	1.59% (inactive)	-2.01% (inactive)	103% (inactive)	102% (inactive)	0.745% (inactive)	1.46% (inactive)
O=S(=O)(NCC(c1cccnc1)N1CCN(c2ccc(F)cc2)CC1)c1ccc(F)cc1 (stereo not given)	-0.55% (inactive)	-0.65% (inactive)	-2.52% (inactive)	87.4% (inactive)	84.5% (inactive)	4.02% (inactive)	4.9% (inactive)
C=CCc1c(C)nc(SC)nc1Nc1ccc(C(C)=O)cc1	-6.88% (inactive)	-6.6% (inactive)	-3.83% (inactive)	83.8% (inactive)	87.1% (inactive)	1.53% (inactive)	6.87% (inactive)
Cc1cc(C)n(-c2nc3ccccc3c3nc(C)nn23)n1	-10.5% (inactive)	-2.51% (inactive)	-0.57% (inactive)	104% (inactive)	101% (inactive)	0.195% (inactive)	4.75% (inactive)
O=C1CC(c2ccco2)CC2=C1C1c3ccccc3C(=O)N1c1ccccc1N2 (stereo not given)	-9.63% (inactive)	-5.43% (inactive)	3.98% (inactive)	7.74% (active)	7.59% (active)	1.36% (inactive)	4.2% (inactive)
CC1=C(C(=O)OCCOc2ccccc2)C(c2ccc(C)o2)C2=C(CC(C)(C)CC2=O)N1 (stereo not given)	-17.6% (inactive)	-10.8% (inactive)	-0.88% (inactive)	78.2% (inactive)	78.6% (inactive)	1.73% (inactive)	7.5% (inactive)
O=C(CCc1ccccc1)Nc1ccc(NC(=O)c2ccco2)cc1	-5.04% (inactive)	0.64% (inactive)	-1.63% (inactive)	103% (inactive)	93.7% (inactive)	1.44% (inactive)	2.56% (inactive)
O=C(CCNS(=O)(=O)c1cccc2nonc12)NCCc1ccc(Cl)cc1	-2.56% (inactive)	-9.13% (inactive)	5.07% (inactive)	90% (inactive)	101% (inactive)	-0.08% (inactive)	3% (inactive)
CCOC(=O)c1nnc2cc(-c3ccccc3)nn2c1C	3.76% (inactive)	16% (inactive)	0.86% (inactive)	93.6% (inactive)	95.3% (inactive)	1.5% (inactive)	0.86% (inactive)
Cc1ccc(-n2ncc3c(NCCCN4CCOCC4)ncnc32)c(C)c1	-6.19% (inactive)	6.86% (inactive)	-1.79% (inactive)	96.1% (inactive)	93.9% (inactive)	2.75% (inactive)	0.42% (inactive)
O=C(CCSCCc1ccccn1)Nc1nccs1	6.12% (inactive)	8.44% (inactive)	-0.56% (inactive)	102% (inactive)	94.8% (inactive)	2.55% (inactive)	0.66% (inactive)
CC(=O)N(CCCN(C)C)CCC(C)CCC=C(C)C (stereo not given)	-7.18% (inactive)	-5.88% (inactive)	-2.93% (inactive)	94.1% (inactive)	92.7% (inactive)	0.41% (inactive)	3.84% (inactive)

SMILES	growth inhibition [1]	growth inhibition [2]	viability increase [3]	viability [4]	viability [5]	inhibition [6]	RAM network inhibition [7]
O=C(CSc1nc(-c2ccco2)cc(C(F)(F)F)n1)NC1CCCC1	-9.81% (inactive)	5.25% (inactive)	-0.46% (inactive)	89.3% (inactive)	89.5% (inactive)	0.995% (inactive)	1% (inactive)
CCOc1ccc(-n2c(Cc3cc(=O)[nH]c(=O)[nH]3)nnc2SCC(=O)NC2CCCC2)cc1	-1.49% (inactive)	4.62% (inactive)	-0.16% (inactive)	101% (inactive)	100% (inactive)	-1.29% (inactive)	-0.37% (inactive)
CCOC(=O)CCCSc1nc2sc(C)c(C)c2c(=O)[nH]1	-12.1% (inactive)	-15.5% (inactive)	-0.74% (inactive)	102% (inactive)	98.5% (inactive)	3.01% (inactive)	3.95% (inactive)
O=C(NCCn1cc(SCC(=O)N2CCOCC2)c2ccccc21)c1ccccc1	1.06% (inactive)	-5.21% (inactive)	0.4% (inactive)	97% (inactive)	99.8% (inactive)	-0.225% (inactive)	0.78% (inactive)
CCOC(=O)C1=C(C)NC(=O)NC1c1ccco1 (stereo not given)	1.02% (inactive)	-9.79% (inactive)	-3.38% (inactive)	103% (inactive)	105% (inactive)	-0.995% (inactive)	-0.57% (inactive)
COc1ccc(C(=O)Nc2c(F)c(F)c(F)c(F)c2F)c(OC)c1	-11% (inactive)	3.84% (inactive)	-1.15% (inactive)	100% (inactive)	102% (inactive)	2.96% (inactive)	2.45% (inactive)
Cc1c(NC(=O)OCc2ccccc2)c(=O)n(-c2ccccc2)n1C	-7.33% (inactive)	-0.325% (inactive)	0.05% (inactive)	109% (inactive)	91.1% (inactive)	1.35% (inactive)	7.69% (inactive)
CC(=O)N1CSCC1C(=O)N1CCN(c2ccc(N3CCOCC3)nn2)CC1 (stereo not given)	5.2% (inactive)	12.4% (inactive)	-0.66% (inactive)	103% (inactive)	95.1% (inactive)	1.55% (inactive)	0.26% (inactive)
COCCN1C=C(C(=O)OC)C(c2ccc3c(c2)OCO3)C(C(=O)OC)=C1	-9.64% (inactive)	1.92% (inactive)	2.8% (inactive)	97.9% (inactive)	102% (inactive)	-0.19% (inactive)	3.59% (inactive)
Oc1ccccc1CNc1nc2ccccc2n1CCN1CCCCC1	-15.8% (inactive)	-9.88% (inactive)	-8.6% (inactive)	52.5% (inactive)	48.8% (inactive)	2.86% (inactive)	1.77% (inactive)
CCOC(=O)CSCc1nc(-c2ccc(Cl)cc2)oc1C	-11.6% (inactive)	-8.34% (inactive)	1.98% (inactive)	94.8% (inactive)	89.8% (inactive)	1.97% (inactive)	-1.32% (inactive)
O=S1(=O)N=C(Nc2ccc(O)c(CN3CCCCC3)c2)c2ccccc21	5.56% (inactive)	-0.14% (inactive)	-3.07% (inactive)	90.8% (inactive)	97.1% (inactive)	2.89% (inactive)	6.37% (inactive)
O=C(CN1CCN(C(=O)c2ccco2)CC1)Nc1ccccc1-c1ccccc1	6.65% (inactive)	6.94% (inactive)	-2.16% (inactive)	91% (inactive)	86.1% (inactive)	1.32% (inactive)	3.75% (inactive)
CCCc1n[nH]c2c1C(=O)CC(C)(C)C2	-9.08% (inactive)	-9.82% (inactive)	-1.76% (inactive)	95.6% (inactive)	102% (inactive)	0.98% (inactive)	2.76% (inactive)
O=C(Cn1c(S(=O)(=O)Cc2ccccc2)nc2ccccc21)N1CCCCC1	-5.32% (inactive)	2.88% (inactive)	-6.5% (inactive)	107% (inactive)	99.3% (inactive)	-0.04% (inactive)	3.73% (inactive)
Cn1c(=O)c2c(nc(SCc3cc4c(cc3Cl)OCO4)n2C)n(C)c1=O	-5.9% (inactive)	-0.11% (inactive)	-0.21% (inactive)	99.6% (inactive)	100% (inactive)	1.15% (inactive)	5.36% (inactive)
CCOc1cccc2sc(NC(=O)c3ccc(Br)s3)nc12	-25.6% (inactive)	-9.82% (inactive)	-3.55% (inactive)	65.4% (inactive)	58% (inactive)	2.42% (inactive)	4.63% (inactive)
